B1: tRNA (parent)
chain: GUUCCGUUGGCGUAAUGGUAACGCGUCUCCCUCCUAAGGAGAAGACUGCGGGUUCGAGUCCCGUACGGAACG

Variants of: B1
Assay: yeast fitness, log relative to wild type (ln ratio); higher = fitter; tRNA-Arg(CCU), competitive growth, 37 C, 1 M NaCl
Outline: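 Fitness is the natural log of a genotype's generation count divided by that of the wild type. A combinatorial library of tRNA-Arg(CCU) variants sat on a HIS3 centromeric plasmid in BY4742 lacking the chromosomal gene, from two independent transformations. Pools grew 4 generations in SC-HIS at 30 °C, then ~6.5 generations (~26.5 h) in SC-HIS 1M NaCl at 37 °C, with three outputs per input. Generations came from OD-scaled log2 output/input frequency, inverse-variance weighted across replicates, with variants counted by 125 bp paired-end Illumina sequencing.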

| Variant | yeast fitness (ln) |
| --- | --- |
| G1A U2G A43C C66A A70U | -0.12 |
| G1A U2C G6A C27U C66U A70U C71U | -0.261 |
| G1A U2C G6U C46U A70U C71U | -0.033 |
| G1A U2C G6U | -0.00557 |
| G1A U2G A70U C71U | 0.00659 |
| G1A U2C G6U C46U A69G A70G | -0.0666 |
| G1A U2C G6U C46U A69G A70U | -0.0237 |
| G1A U2C G6U C27U C66A A69G A70G C71U | -0.137 |
| G1A U2G C27U A43C C46U C66A A69G A70G | -0.146 |
| G1A U2G C27U A43C C46U | -0.038 |
| G1A U2G A43C C66U A69G A70U C71U | -0.472 |
| G1A U2C G6A C66U A70G C71U | -0.0113 |
| G1A U2C G6A C46U A69G A70U C71U | -0.0787 |
| G1A U2C G6A C27U A43C C46U C66U A69G A70G C71U | -0.0617 |
| G1A U2C G6U C46U C66U A70U C71U | -0.203 |
| G1A U2C G6U A43C C46U C66A A70G C71U | -0.0283 |
| G1A U2C G6A C27U C66U A69G A70G C71U | -0.0671 |
| G1A U2C G6U C27U A43C C46U C66A A69G A70U | -0.378 |
| G1A U2C G6A C27U A43C C46U A69G A70G C71U | -0.0929 |
| G1A U2C G6U C27U A43C C66U A69G A70U C71U | -0.42 |
| G1A U2C G6A C27U C46U | -0.0428 |

| Variant | yeast fitness (ln) |
| --- | --- |
| G1A U2C G6A C27U A43C C46U A69G A70U C71U | -0.408 |
| G1A U2G A43C C46U C66U A69G A70G | -0.254 |
| G1A U2G A43C C46U C66U A69G A70U | -0.181 |
| G1A U2C G6A C66A A70G C71U | -0.127 |
| G1A U2G A43C C46U A69G C71U | -0.18 |
| G1A U2C G6U C27U C46U | -0.0885 |
| G1A U2C G6A C27U C66U A69G A70U | -0.0942 |
| G1A U2C G6A C27U A43C C46U A70G | 0.0488 |
| G1A U2C G6A C27U A43C C46U A70U | -0.125 |
| G1A U2G C27U A43C C46U A69G C71U | -0.239 |
| G1A U2C G6U C46U C66A A70U | -0.184 |
| G1A U2C G6U C46U C66A A70G | -0.0166 |
| G1A U2C G6U C27U C46U C66A A70U | -0.0687 |
| G1A U2C G6U C27U C46U C66A A70G | -0.0541 |
| G1A U2C G6U C46U C66A A69G A70U | 0.0136 |
| G1A U2C G6U C46U C66A A69G A70G | -0.139 |
| G1A U2G C27U A43C A69G A70U C71U | -0.353 |
| G1A U2G A70G C71U | -0.212 |
| G1A U2C G6U A43C A69G A70G C71U | -0.268 |
| G1A U2C G6U C27U C66U A70G C71U | -0.496 |
| G1A U2C G6U C27U A43C C46U C66U A70U C71U | -0.315 |

| Variant | yeast fitness (ln) |
| --- | --- |
| G1A U2C G6U C27U C46U C66A A70G C71U | -0.0279 |
| G1A U2C G6U C27U A43C C46U A69G A70G | -0.297 |
| G1A U2C G6U C27U A43C C46U A69G A70U | -0.183 |
| G1A U2G A43C C46U A69G | -0.0712 |
| G1A U2C G6U C27U A43C A69G A70G C71U | -0.238 |
| G1A U2G A43C C46U C66U A69G C71U | -0.404 |
| G1A U2G A43C C46U C66U A70U C71U | -0.242 |
| G1A U2C G6U A43C C66U A70U | -0.295 |
| G1A U2G A43C | -0.0767 |
| G1A U2C G6U C27U A43C C46U A70G | -0.207 |
| G1A U2C G6U C27U A43C C46U A70U | -0.151 |
| G1A U2G A43C C66U A70G C71U | -0.22 |
| G1A U2C G6A C27U C46U A70U C71U | -0.0799 |
| G1A U2G C27U A43C C46U A69G A70U C71U | -0.399 |
| G1A U2C G6A C27U C46U C66U A69G A70U | -0.0756 |
| G1A U2C G6A C27U C46U C66U A69G A70G | -0.364 |
| G1A U2C G6U C27U A70G C71U | -0.212 |
| G1A U2C G6U C27U A43C C46U C66U A70U | -0.243 |
| G1A U2C G6U C46U C66A A70G C71U | -0.0251 |
| G1A U2C G6U A43C | -0.116 |
| G1A U2G A43C C66U A69G A70G | -0.328 |

| Variant | yeast fitness (ln) |
| --- | --- |
| G1A U2G A43C C66U A69G A70U | -0.287 |
| G1A U2G A43C C66A C71U | -0.228 |
| G1A U2G C27U A43C C46U A69G A70G | -0.22 |
| G1A U2G C27U A43C C46U A69G A70U | -0.161 |
| G1A U2C G6U C27U A43C C46U C66U A69G A70U C71U | -0.398 |
| G1A U2C G6A C27U C46U C66U A69G A70G C71U | -0.0405 |
| G1A U2G A43C C66U A70U | -0.185 |
| G1A U2G A43C C66U A70G | -0.214 |
| G1A U2C G6U C46U | 0.0116 |
| G1A U2C G6U C27U | -0.0816 |
| G1A U2C G6U C27U A43C C46U C66A A69G A70G C71U | -0.0612 |
| G1A U2C G6A C27U A70U C71U | -0.109 |
| G1A U2C G6U C27U A43C C46U C66U A69G A70G | -0.279 |
| G1A U2C G6U C27U A43C C46U C66U A69G A70U | -0.472 |
| G1A U2C G6U C46U A69G C71U | -0.0722 |
| G1A U2G A43C C46U C66A A69G C71U | -0.335 |
| G1A U2C G6U C27U C66U A69G A70U | -0.245 |
| G1A U2C G6U C27U A43C C46U C66U A69G A70G C71U | -0.316 |
| G1A U2C G6U C66U A70G C71U | -0.0525 |
| G1A U2C G6U C27U C46U A69G A70G | -0.176 |
| G1A U2C G6U C27U C46U A69G A70U | -0.219 |

From the RNAGym collection of RNA variant scans (doi:10.1038/s41586-018-0170-7)
